Compound activity: PubChem, several laboratories
sdo1 growth – growth rescue of sdo1-depleted yeast, primary screen, S. cerevisiae, bone marrow failure model | z-score at 10 µM | hit rate 0.21% among 140,000 | S. cerevisiae sdo1-depleted JHY4D growth rescue, OD600 30 h; stronger effect = higher value; pdr5 snq2 efflux-pump mutant strain | AID 817, 2007;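 active means z-score above 3 at both the 24 hr and the 30 hr optical density reads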;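 further: z-score against mean and SD of all compound wells on the same plate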
ROMK primary – ROMK potassium channel modulators, primary screen, cell-based, thallium flux, MLSMR library. Tet-inducible ROMK, thallium flux fluorescence; actives lie on both sides. B-score at 10 µM. AID 1918, 2009. hit rate 2% among 130,000;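 active means signal ratio slope over the read window, or its plate-corrected B-score, at least 3 SD from the plate mean, either direction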;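 further: B-score of the F/F0 ratio slope over 7 to 12 s after thallium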
Target sequence (P48048 whole entry, looked up): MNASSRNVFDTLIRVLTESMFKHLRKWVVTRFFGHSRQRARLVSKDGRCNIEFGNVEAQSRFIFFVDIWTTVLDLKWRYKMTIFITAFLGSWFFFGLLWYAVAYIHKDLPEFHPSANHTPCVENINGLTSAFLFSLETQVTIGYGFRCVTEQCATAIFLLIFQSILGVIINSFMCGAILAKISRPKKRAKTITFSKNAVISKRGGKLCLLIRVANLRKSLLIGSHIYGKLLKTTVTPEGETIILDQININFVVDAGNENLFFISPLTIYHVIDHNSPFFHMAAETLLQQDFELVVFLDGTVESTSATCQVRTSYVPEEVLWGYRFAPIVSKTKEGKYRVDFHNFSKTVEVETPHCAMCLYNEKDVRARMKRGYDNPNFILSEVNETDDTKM
ABCB1 inh – ABCB1 efflux pump inhibitors, primary screen, cell-based, multiplex, flow cytometry, ABCG2 counter-screen; ATP-dependent translocase ABCB1 (Homo sapiens), P08183; CCRF-Adr cells, JC-1 efflux; inhibition, % at 6.6 µM; hit rate 0.067% among 190,000; AID 1326, 2008; in the data active means inhibition above about 40%;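 further: 0% = vehicle and 100% = reference inhibitor; higher value means more JC-1 retained so stronger ABCB1 efflux block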
Insulin prom up – insulin promoter activators in MIN6 cells, imaging, high-content screening, mouse beta cells | MIN6 insulin promoter-GFP reporter; stronger effect = higher value | z-score at 5 µM | hit rate 0.3% among 190,000;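 active means z-score above 3 at 5 µM with at least 500 cells counted in the well; inconclusive means wells under 500 cells, flagged as cytotoxic or low count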
Autophagy HCS – autophagy modulators in MEF cells, primary screen, imaging, high-content, MEF GFP-LC3; AID 463193, 2010; calls only at 10 µM (by protocol); MEF GFP-LC3 puncta imaging; test concentration mostly 10 µM; hit rate 0.98% among 190,000;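 active means percentage of spot-positive cells more than 3 SD above its plate mean, without a fluorescence outlier flag or 80% toxicity; inconclusive means no clear call, values can overlap the other calls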;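 further: spot-positive cell cutoff set from DMSO-treated cells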
ABCG2 block – ABCG2 efflux pump inhibitors, primary screen, multiplex with ABCB1, IgMXP3 cells, flow cytometry; AID 1325, 2008; JC-1 efflux; hit rate 0.1% among 190,000; inhibition, % at 6.6 µM;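 active means inhibition above 80%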;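 further: 0% = DMSO and 100% = nicardipine control wells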
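Test system: IgMXP3 cells (ABCG2) mixed with DDAO far-red-labelled CCRF-Adr cells (ABCB1). Reagent: JC-1 transporter substrate. Compound dosing: single test compound dose, 6.6 µM final. Times: 10 min compound exposure, 25 °C. Detection: flow cytometry of retained JC-1 fluorescence. Read-out basis: efflux inhibition in percent versus controls. Controls: nicardipine and DMSO wells.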
sdo1 rescue conf – SDO1-depleted yeast growth rescue, concentration-response, diseases of bone marrow failure, JHY4D, OD600 | shares compounds with sdo1 growth | S. cerevisiae JHY4D (SDO1-depleted) growth rescue, 30 h; stronger effect = higher value; efflux-deficient strain, SNQ2 and PDR5 mutated | OD recovery (no concentration beside the values) | hit rate 44% among 440;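 active means yeast growth recovered at 30 hours, either rising with dose fitted slope above 0.001 or with average optical density gain above 0.07, some results past the limit were not filed as active; inactive means growth falling with dose or no effect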;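 further: gain in OD600 from 0 h to 30 h averaged across all seven doses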
Numbers without * were called inactive; i = inactive; ? = inconclusive; . = no result given; + = active, no number; [ ] = another dose, or the depositor's remark. Compounds with a hit are over-represented: about 2.3% of the library has one in this group of screens.

SMILES	sdo1 growth	ROMK primary	ABCB1 inh	Insulin prom up	Autophagy HCS	ABCG2 block	others
COc1cc(CNCc2ccccn2)ccc1OCc1cccc(Cl)c1	7.74*	.	0.7	.	i	2.7	sdo1 rescue conf=0.072*
COc1ccc(C(=O)CSc2nnc(Cc3ccccc3)o2)cc1	6.99*	.	0.9	0.35	i	4.6	sdo1 rescue conf=0.0469
CCOc1ncccc1C(=O)Nc1cccc(-c2nnc3n2CCCCC3)c1	.	0.367	0.9	-1.12	i	6.6
O=C(N/N=C/c1ccc(N2CCOCC2)cc1)c1ccccc1OCCOc1ccccc1	.	-0.696	2.1	-1.5	i	8.8
Cc1nc(CS(=O)(=O)c2ccccc2)cc(N2CCOCC2)n1	12*	.	0.1	0.68	i	1.2	sdo1 rescue conf=0.0688*
Cc1ccc2nc3sc(C(=O)Nc4c(C)[nH]c(=O)[nH]c4=O)c(N)c3cc2c1	1.07	.	-1.9	.	i	-15.0
C=CCn1c(SCCOc2ccc(OC)cc2)nnc1C(C)NC(=O)Cc1ccc(OC)cc1 (stereo not drawn)	0.64	.	0.8	4.23*	i	1.2
CCc1cccc2c(SCC(=O)NCC3CCCO3)nc(-c3ccc(F)cc3)nc12 (stereo not drawn)	0.88	.	1.6	-0.12	+	8.4	sdo1 rescue conf=0.0424
O=C(/C=C/c1cn(CC(O)CN2CCCCC2)c2ccccc12)c1cccs1 (stereo not drawn)	0.02	.	3.9	4.58*	+	2.0
Cn1nc(-c2ccc(Cl)cc2)c2cc(C(=O)NCC3CCCO3)sc21 (stereo not drawn)	-1.59	.	0.1	0.38	i	5.9
Cc1ccc2nc(C(F)OC(F)(F)F)[nH]c2c1 (stereo not drawn)	12*	.	-0.1	0.51	i	3.4	sdo1 rescue conf=0.0413
COc1cc(/C=N/NC(=O)c2cc(C)oc2C)ccc1O	.	1.66	-0.1	-0.07	i	20.8
CCc1nc2cc([N+](=O)[O-])c([N+](=O)[O-])cc2[nH]1	0.31	.	1.6	0.28	i	40.0
N#C/C(N)=C(/C#N)N=Cc1cccc(Cl)c1	.	.	.	1.55	.	.
Cc1ccc(C2=NN=C(NC(=O)C(F)(F)F)SC2)cc1	.	0.592	0.0	-0.18	i	5.8
O=C(Nc1ccc(Oc2ncnc3cc(Cl)ccc23)nc1)c1ccc(F)cc1	.	.	.	-0.57	.	.
C/C(=N\O)C(=O)NCCCn1ccnc1	0.39	2.14*	0.1	0.8	i	-0.1
CCOC(=O)c1ccc(NC(=O)c2ccc(NC(=O)c3ccccc3)cc2)cc1	-1.19	-0.194	0.3	-0.64	i	1.3
CSc1ccc(/C=c2\s/c(=C\C(=O)C(C)(C)C)n(CC(=O)NCCC3=CCCCC3)c2=O)cc1	0.66	-2.18	-0.8	-0.59	+	-3.8
COc1ccc2nc3ccccc3nc2c1NC(=O)c1ccc(Cl)cc1Cl	1.65	-0.997	0.3	1.44	+	10.8	sdo1 rescue conf=0.0956
N#CC(C(=O)C1CCCCC1)c1nc2ccccc2[nH]1 (stereo not drawn)	8.84*	0.0591	1.1	-0.41	i	6.5	sdo1 rescue conf=0.043
CCOC(=O)C1=C(c2ccccc2)N(C)C(=O)NC1c1ccc(OC(F)F)c(OC)c1 (stereo not drawn)	-0.61	-4.56*	0.1	0.77	i	3.3
Cc1[nH]c2ccccc2c1C(=O)CN1CCN(C2CCCCC2)CC1	9.08*	.	0.2	-0.47	i	-1.7	sdo1 rescue conf=0.0448
CCOC(=O)C(=CNc1cccc(C)c1C)C(=O)OCC	-0.06[12.7 µM]	-0.311	0.3	.	i	0.5
CCN(CC)S(=O)(=O)c1ccc(C2=NOC3(C2)N(C)c2ccccc2C3(C)C)cc1 (stereo not drawn)	0.14	0.336	1.4	0.13	i	5.0
SMILES	sdo1 growth	ROMK primary	ABCB1 inh	Insulin prom up	Autophagy HCS	ABCG2 block	others
Cc1cccc(N(CC(=O)Nc2cccnc2)S(C)(=O)=O)c1	.	.	.	0.11	.	.
Cc1cc(NC(=O)/C=C/c2ccccc2)c(C(C)C)cc1O	.	0.345	0.3	-0.04	i	5.8
N#Cc1c2ccc(O)cc2n2ccccc12	.	-4.72*	0.3	0.31	i	5.2
COc1ccccc1CNC(=O)C(NC(=O)c1ccccc1C)C(C)C (stereo not drawn)	.	-0.0839	0.1	0.05	i	0.7
Cc1ccc(Cn2c(CN3CC(C)OC(C)C3)nc3c2c(=O)n(C)c(=O)n3C)cc1 (stereo not drawn)	8.78*	.	0.6	0.14	i	0.4	sdo1 rescue conf=0.0574*
Cn1c(-c2ccccc2)cnc1SCC(=O)N1CCCc2ccccc21	-0.68	1.21	0.7	1.8	i	3.7
CC(NC(=O)c1sc2ccccc2c1Cl)C1CCCO1 (stereo not drawn)	3.96*	.	0.3	0.04	i	10.9	sdo1 rescue conf=0.079
Cc1ccc(C)c(NC(=O)C(C)CC2COCCO2)c1 (stereo not drawn)	0.08	-0.569	0.3	3.45*	i	2.1
Nc1c(C(=O)Nc2nc3ccccc3s2)sc2nc(-c3cccs3)ccc12	-1.28	.	-0.7	.	+	-2.2
CCOC(=O)c1nnn(-c2nonc2N)c1CN1CCc2ccccc2C1	11.2*	-0.958	0.8	.	i	4.2	sdo1 rescue conf=0.106*
Cc1cc2c(c(=O)n1Cc1cccnc1)C(c1ccccc1)C(C#N)=C(N)O2 (stereo not drawn)	5.76*	0.471	-0.3	-0.47	i	-1.9	sdo1 rescue conf=0.0673
CCCCN1C(=O)/C(=C/C=C2/CC(C)(C)CN2C)SC1=S	-0.78	.	2.6	.	+	7.5
CCN(CC)c1ccc(/C=C(\C#N)C(N)=O)cc1	.	-0.201	0.0	.	i	0.4
COc1cc(/C=N/NC(=O)c2ccoc2C)ccc1O	2.59	.	0.3	0.07	i	40.5	sdo1 rescue conf=0.074*
COc1ccc(C2C=C(c3ccccc3)Nc3nc(CCCO)nn32)cc1 (stereo not drawn)	0.44	.	0.9	0.07	i	6.4
O=c1oc2ccccc2c2nccnc12	5.43*	0.418	0.3	0.35	i	2.5	sdo1 rescue conf=0.0434
O=C(N/N=C/c1ccco1)c1cc(-c2cccc(Br)c2)nc2ccccc12	-1.79	-0.49	0.6	0.15	i	1.0
Cc1cc(C)cc(NC(=O)CN2CCN(CCN=CC3=C(O)CC(c4ccc(Cl)cc4)CC3=O)CC2)c1 (stereo not drawn)	.	0.122	2.7	0.15	i	8.2
Cc1cccc(C(=O)OCc2cncs2)c1	.	0.23	0.2	0.15	i	1.8
COc1ccc(/C=N/NC(=O)CCc2n[nH]c(=O)[nH]c2=O)cc1OC	-0.39	.	0.3	0.13	i	-5.3
CC(=O)N(c1c(C)n(C)n(-c2ccccc2)c1=O)C1(C(=O)NC2CCCC2)CCCCC1	10.8*	.	0.2	0.18	i	0.3	sdo1 rescue conf=0.0636*
COc1cc2c(cc1N/C=C(\C#N)c1nc(-c3ccccc3)cs1)oc1ccccc12	.	-0.648	-0.3	.	+	-3.1
Cc1cc(C)c(NC(N)=S)c(C)c1	.	0.000791	.	0.19	.	.
